# A selection: hits, their analogues and other compounds. The true share with any hit is near 6.6%.
# H69AR inhibit: proliferation blockers of H69AR lung cancer cells, primary screen, cell-based, human, 86K library | H69AR lung tumor viability, ATP luminescence, 72 h; stronger effect = lower value | viability, % at 10 µM | actives 6% (n = 85,000) | AID 598, 2007;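 active = viability at or below 40%; inactive = viability above 40%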;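 note: multidrug resistant small cell line overexpressing MRP-1 efflux transporter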
# Fibroblast inh: antiproliferative effect on LL 47 fibroblasts – human, LL 47 cells, CellTiter-Glo luminescence, primary screen. LL 47 human lung fibroblast viability, ATP luminescence; stronger effect = lower value. viability, % at 10 µM. actives 1.1% (n = 85,000);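 active = viability at or below 50% in the single dose screen; inactive = viability above 50%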;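 note: compound exposure lasted 72 h before the ATP readout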
#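 Test system: LL 47 human lung fibroblasts / Quantity: 1,150 cells in each well / Medium: IMEM growth medium with 15% fetal bovine serum / Incubation: 72 h compound exposure at 37 °C after overnight plating / Detection: CellTiter-Glo luminescence measuring cellular ATP / Read-out: % viability versus median cells-only luminescence / Benchmarks: cell-only wells, no compound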
# HUVEC prolif 384: inhibitors of HUVEC proliferation, primary screen, cell-based, 384-well; CellTiter-Glo luminescence, 72 h; stronger effect = lower value; viability, % at 10 µM (by protocol); actives 1.1% (n = 86,000); AID 648, 2007;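 active = viability at or below 30%; inactive = viability above 30%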
# Jurkat tox 60K: cytotoxicity toward Jurkat T cells, primary screen, cytotoxicity control, cell-based, Jurkat E6.1, 60K MLSMR library. Jurkat E6.1 viability, ATP luminescence, 48 h. inhibition, % at 4 µM. actives 1.2% (n = 56,000). AID 463, 2006;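 active = inhibition above the mean inhibition of all tested compounds plus 3 SD, cut at about 28% in these data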
# Hits are given with their value; . = inactive; / = no result shown.
SMILES,H69AR inhibit,Fibroblast inh,HUVEC prolif 384,Jurkat tox 60K
C=CCNc1nc(-c2ccccn2)nnc1-c1ccccc1,.,14,12,/
COc1ccc(CN2CCn3ncc(C(=O)Nc4cc(C)cc(C)c4)c3C2=O)cc1,.,.,10.3,/
CCCCCCn1c(COc2ccccc2F)nnc1SCC(=O)N1c2ccccc2NC(=O)C1(C)C,0.8,.,.,/
OC(CCCCN1CCCCC1)c1ccccc1 (centres undefined),.,.,.,.
CC(C)(C)S(=O)(=O)c1ccc(S(=O)(=O)C(C)(C)C)s1,.,.,.,/
O=C(Nc1ccc2c(c1)OCCO2)c1ccc2nccnc2c1,.,.,.,.
c1ccc(CNc2ncnc3ccccc23)cc1,.,.,.,69
O=c1[nH]c(=O)n(Cc2ccco2)c2c1C(C(F)(F)F)(C(F)(F)F)N=C(CCC1CCCCC1)N2,9.5,.,.,/
O=C(Nc1cccc(F)c1)C1CCN(C(=O)c2ccc(Br)cc2)CC1,34,.,.,/
CCn1c(SCC(=O)Nc2nc(C)cs2)nnc1C(NC(=O)c1ccccc1Cl)C(C)C (centres undefined),38,.,.,.
COCCN(CCOC)S(=O)(=O)c1ccc(C(=O)Nc2nnc(C)o2)cc1,/,/,/,.
CC(=O)NC(CC(=O)NCC(c1ccco1)N(C)C)c1ccccc1 (centres undefined),.,.,.,/
O=C(c1ccc(CNc2c(N3CCCC3)c(=O)c2=O)cc1)N1CCc2ccccc2C1,.,.,.,.
O=C(NCc1ccccn1)c1nnc(Cc2ccc(Cl)cc2)o1,.,.,.,.
N/C(=N\OC(=O)Nc1ccc(Cl)cc1)c1ncc(C(F)(F)F)cc1Cl,31.7,.,.,/
CCOC1OC2C(CO)OC(n3cnc4c(N)ncnc43)C2O1 (centres undefined),.,.,.,.
COc1ccc(NC(=O)Cn2nnc(-c3ccccc3N)n2)cc1OC,.,.,.,.
CCN(Cc1ccccc1)S(=O)(=O)c1ccc(C(=O)Nc2nnc(C3CC3)o2)cc1,32,.,.,101
CCNC(=O)NC(=O)CSc1nc2ccccc2n1CCOC,.,.,.,/
CC1(C)CC(=O)c2cc(C(=O)NCc3ccco3)c(=O)n(-c3ccccc3)c2C1,30,.,.,.
C=CCn1c(=O)/c(=C/c2ccc(Cl)cc2)s/c1=C(/C#N)c1nnc2n1CCCCC2,22,.,.,.
CCc1nc(N2CCN(S(=O)(=O)c3ccc(Br)cc3)CC2)c2c(C)c(C)sc2n1,.,.,.,/
Cc1cc(C(F)(F)F)c(C#N)c(N2CCOCC2)n1,.,.,.,/
CCn1cc(S(=O)(=O)CC(=O)Nc2ccc(OC)cc2)c2ccccc21,.,.,.,.
Cn1c(NCc2ccco2)nc2c1c(=O)n(Cc1ccc(Cl)c(Cl)c1)c(=O)n2C,.,.,.,/
SMILES,H69AR inhibit,Fibroblast inh,HUVEC prolif 384,Jurkat tox 60K
CCC1Oc2ccc(C)cc2N(CC(=O)N(Cc2ccc(C)o2)C2CC(C)(C)NC(C)(C)C2)C1=O (centres undefined),32.5,.,.,/
Cc1c(NC(=O)c2ccccc2N(C)S(=O)(=O)c2ccccc2)c(=O)n(-c2ccccc2)n1C,.,.,.,/
Cc1c(C(=O)O)sc2ncnc(N3CCCCC3C)c12 (centres undefined),.,.,.,.
COc1cccc(C2C3=C(CC(C)(C)CC3=O)Nc3cc4c(cc32)OCO4)c1 (centres undefined),32,.,.,/
COc1c(F)c(F)c(C(=O)Nc2ccc(N3CCN(Cc4ccccc4)CC3)cc2)c(F)c1F,.,.,22,/
COC(=O)c1cc(=O)n(Cc2ccco2)c(=Nc2ccc(F)c(Cl)c2)s1,1.5,7.9,3.1,.
COc1ccc(CN(C#N)c2nc(SC)nc(N(C)C)n2)cc1,.,.,.,/
O=C(CSc1nnc(CNc2ccc(F)cc2)n1-c1ccccc1)N1CCOCC1,.,.,.,/
CCn1c(C)nc2cc(-c3nc4n(n3)Cc3ccccc3-4)ccc21,16,24,26,62
CCOC(=O)N1CC=C2C(C#N)=C(N)C(C#N)(C#N)[C@H](c3ccc(OCC)c(OCC)c3)[C@H]2C1,26.1,.,.,.
C=CCSc1cc(C)nc2c(-c3ccc(Cl)cc3)c(C)nn12,36,.,.,/
CC(=Nc1ccccc1C)C1=C(O)CSC1=O,.,.,.,/
O=C(Nc1ccc(N2CCCCC2)cc1)c1ccccc1,/,/,/,.
COc1cc(-c2nn3c(-c4ccccc4)nnc3s2)cc(OC)c1OC,.,.,.,.
O=C(NCc1ccco1)c1nn2c(C(F)(F)F)cc(-c3cccs3)nc2c1Cl,.,.,.,/
Cc1nn(-c2ccccn2)c2c1-c1nc(N3CCOCC3)ncc1CC2,10.1,.,.,/
Oc1c(C(Nc2ccccn2)c2ccccn2)ccc2cccnc12 (centres undefined),6.4,5.0,.,.
COC(=O)C(C(=O)Nc1ccc(OC)cc1)C1CCCCCC1 (centres undefined),21,.,.,.
CCOC(=O)Cn1c(=O)oc2cc(S(=O)(=O)NCCc3ccc(OCC)c(OCC)c3)ccc21,.,.,.,.
Cc1c(C(=O)OCCOC(C)C)[nH]c2c1C(=O)CC(C)(C)C2,.,.,.,.
COC(=O)c1ccc(NC(=O)CSCc2ccccc2C)cc1,.,.,.,/
O=C(c1c(F)c(F)c(F)c(F)c1F)N(Cc1ccccc1)Cc1ccccc1,36,.,.,/
CCc1nnc(NC(=O)CSc2nc(C)c3c(c2C#N)CCCC3)s1,24,.,.,/
Cc1ccccc1-c1nnc(-c2ccccc2)o1,.,.,.,.
CCCSc1nc2c(cnn2-c2ccc(C)cc2)c(=O)[nH]1,12.6,.,11.1,.
SMILES,H69AR inhibit,Fibroblast inh,HUVEC prolif 384,Jurkat tox 60K
CCn1c(SCC(=O)Nc2nc(-c3ccc(C)cc3)cs2)nnc1-c1ccccc1,.,.,.,/
COc1ccc(CCC(=O)NCc2cn3ccsc3n2)cc1,.,.,.,.
Cc1ccc(C)c(N2CCN(CCCNC(=O)Cn3cc4c(n3)CCC(C)C4)CC2)c1 (centres undefined),.,.,15.4,.
Cc1c2c(n3c(nc4ccccc43)c1C#N)N(Cc1ccccn1)CC2,.,.,.,.
N#CC1=C(SCC(=O)c2ccccc2)NC2=C(C(=O)CCC2)C1c1ccco1 (centres undefined),16.4,.,.,/
CCOC(=O)c1c(NC(=O)c2ccc(C)cc2)sc2c1CC(C)(C)OC2,.,.,.,/
O=C(CN1C2CCCC1CC(NC(=O)c1ccccc1)C2)Nc1nccs1 (centres undefined),.,.,.,/
Brc1ccc(CSc2nnc(-c3ccccn3)n2Cc2ccco2)cc1,21.1,49.4,.,/
NC(=S)N/N=C\c1ccc(-c2cccc(Cl)c2Cl)o1,.,.,22,/
Oc1ccccc1-c1nc(NCCN2CCOCC2)c2ccccc2n1,12.0,.,.,/
Cc1ccc(C(=O)OCC(=O)NCc2ccco2)cc1,.,.,.,/
COc1ccc(CCN2C(=S)NC3CC2(C)Oc2ccc([N+](=O)[O-])cc23)cc1OC (centres undefined),.,.,.,/
COc1ccc(CNC(=O)C(C#N)c2nc3ccccc3nc2N2CCN(C)CC2)cc1 (centres undefined),34,.,4.2,.

# Screening data: PubChem BioAssay, several laboratories
